Data from ChEMBL document CHEMBL2412990, “Synthesis and pharmacological evaluation of new N-phenylpiperazine derivatives designed as homologues of the antipsychotic lead compound LASSBio-579” (Eur J Med Chem, 2013).
Calls of active or inactive are those of the source. No cut-off for these calls is given here.

How the values were obtained:
[1] = molecular target: T1, Adrenergic receptor alpha-2 (Rattus norvegicus, UniProt P22086+P19328+P22909); experiment: Displacement of [3H]-RX821002 from alpha2 adrenoreceptor in rat brain cortical membranes after 45 mins by liquid scintillation counting; type: cell membranes, Membrane
T1 sequence (P22086 whole entry): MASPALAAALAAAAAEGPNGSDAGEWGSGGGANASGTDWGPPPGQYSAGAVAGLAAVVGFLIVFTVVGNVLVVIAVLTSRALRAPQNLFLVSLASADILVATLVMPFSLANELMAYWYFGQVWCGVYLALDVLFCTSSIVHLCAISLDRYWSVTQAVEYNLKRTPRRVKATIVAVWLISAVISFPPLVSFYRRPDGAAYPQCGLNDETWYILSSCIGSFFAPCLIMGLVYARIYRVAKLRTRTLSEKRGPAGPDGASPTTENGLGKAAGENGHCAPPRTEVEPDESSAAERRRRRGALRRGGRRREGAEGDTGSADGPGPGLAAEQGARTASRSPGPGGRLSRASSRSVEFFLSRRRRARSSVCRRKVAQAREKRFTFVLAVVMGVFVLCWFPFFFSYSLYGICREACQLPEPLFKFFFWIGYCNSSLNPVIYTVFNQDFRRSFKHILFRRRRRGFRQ
T1 sequence (P19328 whole entry): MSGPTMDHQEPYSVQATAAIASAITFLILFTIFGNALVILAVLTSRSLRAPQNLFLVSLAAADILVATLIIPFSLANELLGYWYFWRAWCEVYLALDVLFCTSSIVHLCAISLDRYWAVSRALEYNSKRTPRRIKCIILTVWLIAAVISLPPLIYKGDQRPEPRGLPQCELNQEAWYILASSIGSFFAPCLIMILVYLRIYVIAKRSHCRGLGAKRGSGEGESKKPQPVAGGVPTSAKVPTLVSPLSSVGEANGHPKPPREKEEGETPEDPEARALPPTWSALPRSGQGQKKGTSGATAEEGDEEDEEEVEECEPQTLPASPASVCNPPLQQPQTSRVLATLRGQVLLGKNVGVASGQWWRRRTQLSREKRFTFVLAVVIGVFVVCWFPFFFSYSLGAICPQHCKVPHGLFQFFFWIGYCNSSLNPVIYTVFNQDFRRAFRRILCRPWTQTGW
T1 sequence (P22909 whole entry): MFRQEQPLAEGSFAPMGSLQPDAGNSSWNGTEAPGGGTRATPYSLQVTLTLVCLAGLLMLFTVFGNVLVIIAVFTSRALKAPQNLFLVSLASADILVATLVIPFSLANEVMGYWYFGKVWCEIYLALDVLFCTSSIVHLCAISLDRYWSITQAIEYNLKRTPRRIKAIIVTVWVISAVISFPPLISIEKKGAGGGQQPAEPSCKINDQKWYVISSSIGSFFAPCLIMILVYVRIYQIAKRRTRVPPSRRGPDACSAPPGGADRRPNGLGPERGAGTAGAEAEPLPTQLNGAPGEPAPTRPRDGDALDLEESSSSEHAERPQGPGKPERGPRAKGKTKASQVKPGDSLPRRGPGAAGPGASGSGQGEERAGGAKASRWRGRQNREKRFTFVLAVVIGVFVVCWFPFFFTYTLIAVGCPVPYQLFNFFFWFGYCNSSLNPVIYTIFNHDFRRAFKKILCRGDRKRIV

[2] = molecular target: T2, Alpha-1B adrenergic receptor (Rattus norvegicus, UniProt P15823); experiment: Displacement of [3H]-[…] from alpha1B adrenoreceptor in rat liver membranes after 45 mins by liquid scintillation counting; type: cell membranes, Membrane
T2 sequence (P15823 whole entry): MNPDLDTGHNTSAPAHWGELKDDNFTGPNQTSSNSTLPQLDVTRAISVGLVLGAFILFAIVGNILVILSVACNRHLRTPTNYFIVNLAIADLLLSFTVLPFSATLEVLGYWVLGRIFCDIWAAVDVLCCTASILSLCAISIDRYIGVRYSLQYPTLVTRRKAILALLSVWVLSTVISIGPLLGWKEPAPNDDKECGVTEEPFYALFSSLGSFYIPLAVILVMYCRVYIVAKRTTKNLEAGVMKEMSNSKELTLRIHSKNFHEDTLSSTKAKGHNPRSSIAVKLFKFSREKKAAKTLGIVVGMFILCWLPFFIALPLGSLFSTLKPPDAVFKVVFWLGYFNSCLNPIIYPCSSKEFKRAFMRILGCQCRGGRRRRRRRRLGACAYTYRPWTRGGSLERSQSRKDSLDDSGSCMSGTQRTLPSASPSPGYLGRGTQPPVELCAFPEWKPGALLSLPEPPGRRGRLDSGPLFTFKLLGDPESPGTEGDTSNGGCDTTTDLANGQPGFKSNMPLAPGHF

[3] = molecular target: 5-hydroxytryptamine receptor 2A (Rattus norvegicus, UniProt P14842); experiment: Displacement of [3H]-ketanserin from 5HT2A receptor in rat brain cortical membranes after 15 mins by liquid scintillation counting; type: cell membranes, Membrane
Mus musculus = experiment: Toxicity in CF1 mouse assessed as reduction in locomotor activity measuring number of crossings at 10 mg/kg, ip administered 30 mins prior ketamine challenge measured for 20 mins post challenge; type: organism-based; design: dose 10 mg/kg, route intraperitoneal; conditions: in vivo
[4] = molecular target: T3, 5-hydroxytryptamine receptor 1A (Rattus norvegicus) (UniProt P19327); experiment: Partial agonist activity at 5HT1A receptor in rat brain hippocampal membranes assessed as inhibition of [3H]-8-OH-DPAT binding to receptor after 15 mins by competition assay; type: cell membranes
T3 sequence (whole entry): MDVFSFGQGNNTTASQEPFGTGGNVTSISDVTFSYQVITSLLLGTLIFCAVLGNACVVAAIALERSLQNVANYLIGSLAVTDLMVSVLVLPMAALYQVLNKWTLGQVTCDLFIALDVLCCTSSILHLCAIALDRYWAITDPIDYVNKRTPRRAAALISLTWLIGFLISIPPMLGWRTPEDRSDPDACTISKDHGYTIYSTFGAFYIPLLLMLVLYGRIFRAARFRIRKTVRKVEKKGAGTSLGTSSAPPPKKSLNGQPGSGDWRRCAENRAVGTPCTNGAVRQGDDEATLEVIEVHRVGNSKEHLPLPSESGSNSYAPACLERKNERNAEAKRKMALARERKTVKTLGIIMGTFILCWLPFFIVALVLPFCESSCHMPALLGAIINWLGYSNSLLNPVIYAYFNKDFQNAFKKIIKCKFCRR
Method in brief: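 Hippocampal membranes, 40 µg protein, incubated with 1 nM [3H]-8-OH-DPAT at 37 °C for 15 min under yellow light. Buffer was 50 mM Tris-HCl pH 7.4 with 1 mM CaCl2, 1 mM MnCl2 and pargyline. Non-specific binding was defined with 5-HT. Filters were soaked in 0.5% polyethyleneimine. IC50 came from nonlinear regression fitted with one or two sites. Ki by Cheng-Prusoff, using Kd from saturation experiments.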

[5] = molecular target: Dopamine D2 receptor and Serotonin 2a receptor (D2 and 5HT2a) (Rattus norvegicus) (UniProt P61169+P14842); experiment: Selectivity ratio of Ki for dopamine D2 receptor in rat brain striatal membranes to Ki for 5HT2A receptor in rat brain cortical membranes; type: cell membranes; conditions: Membrane
Sequence of Dopamine D2 receptor and Serotonin 2a receptor (D2 and 5HT2a) (Rattus norvegicus) (P14842 whole entry, looked up): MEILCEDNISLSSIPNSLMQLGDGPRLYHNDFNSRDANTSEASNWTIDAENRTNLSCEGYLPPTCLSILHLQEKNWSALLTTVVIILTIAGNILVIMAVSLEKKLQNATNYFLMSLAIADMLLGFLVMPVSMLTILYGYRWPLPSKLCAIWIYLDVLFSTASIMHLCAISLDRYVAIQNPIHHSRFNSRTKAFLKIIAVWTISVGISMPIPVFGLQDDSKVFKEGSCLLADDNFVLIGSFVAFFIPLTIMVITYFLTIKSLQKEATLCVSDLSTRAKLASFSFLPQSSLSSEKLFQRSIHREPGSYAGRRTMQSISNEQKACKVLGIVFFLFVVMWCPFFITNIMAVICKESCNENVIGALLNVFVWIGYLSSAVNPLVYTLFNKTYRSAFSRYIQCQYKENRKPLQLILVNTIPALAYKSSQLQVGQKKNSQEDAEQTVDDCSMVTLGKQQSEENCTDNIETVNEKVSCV
Sequence of Dopamine D2 receptor and Serotonin 2a receptor (D2 and 5HT2a) (Rattus norvegicus) (P61169 whole entry, looked up): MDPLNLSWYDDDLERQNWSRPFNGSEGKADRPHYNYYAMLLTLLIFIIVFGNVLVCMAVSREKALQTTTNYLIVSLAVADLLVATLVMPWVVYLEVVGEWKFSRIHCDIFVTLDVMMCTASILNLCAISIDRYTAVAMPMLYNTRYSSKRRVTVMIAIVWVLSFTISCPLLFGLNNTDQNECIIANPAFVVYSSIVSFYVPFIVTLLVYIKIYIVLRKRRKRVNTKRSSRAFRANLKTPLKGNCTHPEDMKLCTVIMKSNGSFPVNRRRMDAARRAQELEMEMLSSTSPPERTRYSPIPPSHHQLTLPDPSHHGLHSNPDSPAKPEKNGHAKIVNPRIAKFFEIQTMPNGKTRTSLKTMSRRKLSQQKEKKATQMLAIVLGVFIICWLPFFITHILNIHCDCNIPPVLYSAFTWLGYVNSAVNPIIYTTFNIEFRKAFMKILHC

Sequence of 5-hydroxytryptamine receptor 2A (P14842 whole entry): as the sequence (P14842 whole entry, looked up) above

SMILES | Ki [1] [nM] | Ki [2] [nM] | Ki [3] [nM] | Activity (Mus musculus) | inhibition [4] | Ratio Ki [5]
Clc1ccc(-n2cc(CCCCCN3CCN(c4ccccc4)CC3)cn2)cc1 | 1400 | 380 | 950 | – | – | –
Clc1ccc(-n2cc(CCCCN3CCN(c4ccccc4)CC3)cn2)cc1 | 610 | 570 | 650 | Toxic | Active | 0.4
Clc1ccc(-n2cc(COCCN3CCN(c4ccccc4)CC3)cn2)cc1 | 2100 | 850 | 2490 | – | – | –
Clc1ccc(-n2cc(CCCN3CCN(c4ccccc4)CC3)cn2)cc1 | 1600 | 700 | 600 | – | – | –
Clc1ccc(-n2cc(COCCCN3CCN(c4ccccc4)CC3)cn2)cc1 | 2800 | 400 | 650 | – | – | –
Clc1ccc(-n2cc(CN3CCN(c4ccccc4)CC3)cn2)cc1 | 2500 | 2600 | 6910 | – | – | 0.056
